Measurements reported in ChEMBL document CHEMBL4689842, “EUbOPEN Chemogenomics Library wave 1” (2021).

Test system: Fibroblast
Experiment: Multiplex assay against human fibroblast
Format: toxicity, cell-based
How it was run: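 Per cents of healthy-nucleus cells form the tubulin, mitochondrial-mass and membrane-permeability phenotype values. Live cells were stained at seeding with Hoechst33342, BioTracker Green Microtubule Cytoskeleton Dye, MitoTracker Red and Annexin V Alexa Fluor 680. After compound addition they were imaged on a CQ1 microscope at 37°C and 5% CO2, and CellPathfinder machine-learning gating split them into Hoechst high-intensity objects or normal cells, normal cells into healthy, pyknosed or fragmented nuclei, and pyknosed cells into mitotic or apoptotic.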

[1] = 12 h, 1 µM, compound concentration 1 uM, replicate 1
[2] = 12 h, 1 µM, compound concentration 1 uM, replicate 2
[3] = 12 h, 10 µM, compound concentration 10 uM, replicate 1
[4] = 12 h, 10 µM, compound concentration 10 uM, replicate 2
[5] = 24 h, 1 µM, compound concentration 1 uM, replicate 1
[6] = 24 h, 1 µM, compound concentration 1 uM, replicate 2
[7] = 24 h, 10 µM, compound concentration 10 uM, replicate 1
[8] = 24 h, 10 µM, compound concentration 10 uM, replicate 2

## CCc1cccc(CC)c1NC(=O)c1nn(C)c2c1CCc1cnc(Nc3ccc(N4CCN(C)CC4)cc3OC)nc1-2
[1]
  Population Apoptotic (%): 45%
  Population Fragmented Nuclei (%): 17%
  Population Healthy Nuclei (%): 47%
  Population Hoechst High Intensity Objects (%): 9%
  Population Membrane Permeable-Phenotype (%): 8%
  Population Mitochondria Different-Phenotype (%): 72%
  Population Mitotic Cells (%): 54%
  Population Normal (%): 90%
  Population Pyknosed Nuclei (%): 34%
  Population Tubulin-Different-Phenotype (%): 75%
  Total Cell Count: 142
[2]
  Population Apoptotic (%): 50%
  Population Fragmented Nuclei (%): 54%
  Population Healthy Nuclei (%): 18%
  Population Hoechst High Intensity Objects (%): 25%
  Population Membrane Permeable-Phenotype (%): 0%
  Population Mitochondria Different-Phenotype (%): 75%
  Population Mitotic Cells (%): 50%
  Population Normal (%): 74%
  Population Pyknosed Nuclei (%): 27%
  Total Cell Count: 59
[3]
  Population Apoptotic (%): 71%
  Population Fragmented Nuclei (%): 32%
  Population Healthy Nuclei (%): 46%
  Population Hoechst High Intensity Objects (%): 11%
  Population Membrane Permeable-Phenotype (%): 2%
  Population Mitochondria Different-Phenotype (%): 11%
  Population Mitotic Cells (%): 28%
  Population Normal (%): 88%
  Population Pyknosed Nuclei (%): 20%
  Population Tubulin-Different-Phenotype (%): 18%
  Total Cell Count: 213
[4]
  Population Apoptotic (%): 20%
  Population Fragmented Nuclei (%): 51%
  Population Healthy Nuclei (%): 40%
  Population Hoechst High Intensity Objects (%): 21%
  Population Membrane Permeable-Phenotype (%): 3%
  Population Mitochondria Different-Phenotype (%): 30%
  Population Mitotic Cells (%): 80%
  Population Normal (%): 78%
  Population Pyknosed Nuclei (%): 7%
  Population Tubulin-Different-Phenotype (%): 23%
  Total Cell Count: 82
[5]
  Population Apoptotic (%): 80%
  Population Fragmented Nuclei (%): 25%
  Population Healthy Nuclei (%): 29%
  Population Hoechst High Intensity Objects (%): 10%
  Population Membrane Permeable-Phenotype (%): 2%
  Population Mitochondria Different-Phenotype (%): 89%
  Population Mitotic Cells (%): 19%
  Population Normal (%): 89%
  Population Pyknosed Nuclei (%): 44%
  Population Tubulin-Different-Phenotype (%): 78%
  Total Cell Count: 140
[6]
  Population Apoptotic (%): 100%
  Population Fragmented Nuclei (%): 61%
  Population Healthy Nuclei (%): 11%
  Population Hoechst High Intensity Objects (%): 30%
  Population Membrane Permeable-Phenotype (%): 0%
  Population Mitochondria Different-Phenotype (%): 100%
  Population Mitotic Cells (%): 0%
  Population Normal (%): 69%
  Population Pyknosed Nuclei (%): 27%
  Population Tubulin-Different-Phenotype (%): 100%
  Total Cell Count: 63
[7]
  Population Apoptotic (%): 72%
  Population Fragmented Nuclei (%): 37%
  Population Healthy Nuclei (%): 46%
  Population Hoechst High Intensity Objects (%): 13%
  Population Membrane Permeable-Phenotype (%): 4%
  Population Mitochondria Different-Phenotype (%): 11%
  Population Mitotic Cells (%): 27%
  Population Normal (%): 86%
  Population Pyknosed Nuclei (%): 16%
  Total Cell Count: 262
[8]
  Population Apoptotic (%): 66%
  Population Fragmented Nuclei (%): 60%
  Population Healthy Nuclei (%): 35%
  Population Hoechst High Intensity Objects (%): 20%
  Population Membrane Permeable-Phenotype (%): 6%
  Population Mitochondria Different-Phenotype (%): 10%
  Population Mitotic Cells (%): 33%
  Population Normal (%): 80%
  Population Pyknosed Nuclei (%): 3%
  Population Tubulin-Different-Phenotype (%): 16%
  Total Cell Count: 105
